Sampled rows, rich in hits. Any-hit rate of the full collection: about 1.2%.
ARFGAP1 inh = rat ARFGAP1 inhibition | Arfgap1-stimulated ARF1 GTP hydrolysis, GDP FP detection | 360,000 compounds, 0.26% hits | AID 651572 | inhibition, % at 16.5 µM;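 active = inhibition above a per-plate limit, mean inhibition of low control wells plus 3 SD, cut at about 25% in these data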
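Replicates: Single well per compound | Assay system: Truncated rat Arfgap1 GAP domain | Control set: No-Arfgap1 wells (100%) versus DMSO full-reaction wells (0%) | Times: Enzyme reaction 120 min at 25 °C after 20 min preincubation | Reagent: Human ARF1(Δ1-17)-GTP substrate | Measured by: Tracer-displacement fluorescence polarization with EDTA stop, 620/688 nm | Measure: Percent inhibition of Arfgap1-stimulated GTP hydrolysis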
Fh CTSL1 inh = counter-screen for PFM18AAP inhibitors: inhibitors of F. hepatica cathepsin L1 | 300,000 compounds, 0.49% hits | AID 1906 | recombinant F. hepatica cathepsin L1, Z-Leu-Arg-MCA fluorescence | inhibition, % at 5.96 µM;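 active = inhibition above the mean of all tested compounds plus 3 SD, set per screening campaign, cut at about 17% in these data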
HCV core dimer = blocks dimerization of HCV core protein; inhibition, % at 5 µM; 300,000 compounds, 0.33% hits; TR-FRET GST/Flag-core106 dimerization, 1536-well;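 active = inhibition above the mean of all tested compounds plus 3 SD, set per screening campaign, cut at about 45% in these data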
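Assay system: GST-tagged and Flag-tagged HCV core protein residues 1-106 / Times: compound-protein-antibody incubation 4 h at 22.5 °C / Signal: time-resolved FRET, ex 340 nm, em 617 and 671 nm / Evaluation: % inhibition based on acceptor/donor emission ratio / Benchmarks: wells lacking GST-core106 and wells with excess unlabelled core106 / Repeats: singlicate, one well per compound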
ASAP1 inh = ASAP1 ArfGAP inhibition; Q9ULH1; ASAP1-stimulated ARF1 GTP hydrolysis, GDP FP detection; inhibition, % at 16.5 µM; 360,000 compounds, 0.19% hits; in the data active = inhibition above about 25%
Target sequence (Q9ULH1 325-724 limits assumed): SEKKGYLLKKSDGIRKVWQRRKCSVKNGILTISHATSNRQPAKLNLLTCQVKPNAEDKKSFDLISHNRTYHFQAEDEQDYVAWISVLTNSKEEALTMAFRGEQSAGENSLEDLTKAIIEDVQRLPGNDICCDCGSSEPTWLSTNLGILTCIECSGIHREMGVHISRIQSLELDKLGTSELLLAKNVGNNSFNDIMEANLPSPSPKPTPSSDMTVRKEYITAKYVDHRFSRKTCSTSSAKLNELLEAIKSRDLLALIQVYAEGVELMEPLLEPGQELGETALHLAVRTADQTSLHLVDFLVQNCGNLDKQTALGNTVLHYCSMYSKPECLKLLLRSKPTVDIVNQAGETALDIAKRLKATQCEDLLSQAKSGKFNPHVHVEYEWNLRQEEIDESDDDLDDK
GC-A act = GC-A (human) enzyme activation. P16066. activation, % at 10 µM. HEK293 GC-A cells, cGMP TR-FRET, EC30 ANP; 0% at EC30 ANP, 100% saturating ANP. 370,000 compounds, 0.14% hits; in the data active = activation above about 40%
GC-B act = GC-B (human) receptor activation. P20594. HEK293-GC-B cells, CNP EC30, cGMP TR-FRET; 0% at EC30 CNP, 100% saturating CNP. activation, % at 10 µM. 370,000 compounds, 0.11% hits. AID 1920062;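 active = activation at 10 µM reaching about 35% in either raw or pattern-adjusted values, limit read from the data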
ASAP1 inh confirm = ASAP1 inhibition confirmed | shares compounds with ASAP1 inh | ASAP1-stimulated Arf1 GTPase, GDP fluorescence polarization | inhibition, % at 16.5 µM | 620 compounds, 37% hits | AID 624431;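 active = mean inhibition over triplicates exceeds the hit threshold derived for the earlier primary screening run, cut at about 25% in these data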
Hits are given with their value; - = inactive; . = not tested or not shown.

SMILES	ARFGAP1 inh	Fh CTSL1 inh	HCV core dimer	ASAP1 inh	GC-A act	GC-B act	ASAP1 inh confirm
CCOC(=O)NC(NCC(O)c1ccccc1)(C(F)(F)F)C(F)(F)F (stereo not given)	-	-	-	-	-	-	.
CCCCOC(=O)Sc1nc2ccccc2o1	-	-	-	25	-	-	-
Cc1ccc(-c2nc(Nc3cccc(O)c3)c3ccccc3n2)cc1	-	-	-	28.9	-	-	-
COc1ccc(S(=O)Cc2ccc(C(=O)N3CCN(c4cccc(C)c4C)CC3)o2)cc1 (stereo not given)	.	-	-	.	.	.	.
N/C(=N\OC(=O)c1cccc2ccccc12)c1cccc([N+](=O)[O-])c1	-	-	-	28	-	-	57
CCCC(C)(C)C(=O)N1CCC1(C)C(=O)NS(=O)(=O)c1ccc(Br)cc1 (stereo not given)	-	.	.	-	-	-	.
O=C(CN1CCOCC1)Nc1cccc(S(=O)(=O)N2CCCCCC2)c1	-	-	-	27	-	-	-
CC(NC(=O)Cc1ccc(F)cc1)c1ccc(F)cc1 (stereo not given)	-	-	-	-	-	-	.
CC(=O)c1cccc(NC(=O)CSc2ccc(-c3ccc4c(c3)OCO4)nn2)c1	-	-	-	25.0	-	-	53.6
Cc1nc2ccc(S(=O)(=O)Nc3ccc(-c4nc5cccnc5s4)cc3)cc2s1	-	-	-	28.0	-	-	-
COc1ccc(CCn2c(C)c(C(C)=O)c3cc(OC(=O)c4ccco4)ccc32)cc1OC	-	-	-	24.8	-	-	-
Cc1nn(-c2ccccc2)c2ncc(C(=O)c3cc(Cl)ccc3O)cc12	-	-	-	-	-	-	.
COc1ccc(N(C(=O)CCl)C(C(=O)NC2CCCCC2)c2cccnc2)cc1 (stereo not given)	-	-	-	69.9	-	-	-
N#C/C(=C\c1ccc(O)c([N+](=O)[O-])c1)C(=O)NCc1ccccc1	-	-	-	-	-	-	.
CC1(C)SC(=S)N(/N=C/c2ccc(O)cc2)C1N(O)C(=O)Nc1ccc([N+](=O)[O-])cc1 (stereo not given)	-	-	-	24.9	-	-	-
Cc1ccc(NC(=O)c2ccc(NCc3ccco3)c([N+](=O)[O-])c2)cc1Cl	-	-	-	25.6	-	-	28.6
Cc1ccc(C)c(C(=O)Cn2ncc(Cl)c(Cl)c2=O)c1	-	-	-	-	-	-	.
CNc1oc(C)nc1S(=O)(=O)c1ccccc1	-	-	-	-	-	-	.
CC(C)n1c(-c2ccc(C(C)(C)C)cc2)n[nH]c1=S	-	-	-	26.0	-	-	-
COCOCCn1cc(CN2CCS(=O)(=O)N(Cc3ccc(-c4ccncc4)cc3)C(CC(C)C)C2=O)nn1 (stereo not given)	-	.	.	-	-	-	.
COC(=O)[C@]12C[C@H](CC(=O)N3CCC(c4ccccc4)CC3)C(=O)N(Cc3ccco3)C1=C[C@H](COCc1ccccc1)O[C@@H]2C	.	.	.	.	-	-	.
COc1ccc(C2=Nc3ccccc3NC(=O)C2N(CCc2ccccc2)C(=O)c2cccs2)cc1 (stereo not given)	-	.	.	26.7	-	-	-
Cn1nnnc1SCC(=O)NCc1cccc(C(=O)O)c1	-	-	-	-	-	-	.
COc1ccc(NC(=O)C2CCC(CNc3c(N4CCCCC4)c(=O)c3=O)CC2)cc1OC (stereo not given)	-	-	-	-	-	-	.
OC[C@@H](O)[C@@H](O)[C@H](O)[C@@H](O)CO	-	-	-	-	-	-	.
CCc1nnc(NC(=O)C2CCC(CNc3c(N4CCCCC4)c(=O)c3=O)CC2)s1 (stereo not given)	-	-	-	28	-	-	-
Cc1ccc(C(=O)N2CCCC2)cc1Br	-	-	-	26	-	-	-
COc1ccccc1NC(=O)CN(Cc1ccco1)C(=O)c1cccs1	-	-	-	-	-	-	.
Cc1ccccc1-n1c(SCC(=O)NC(N)=O)nc2sc(-c3ccccc3)cc2c1=O	-	-	-	-	-	-	.

Bioassay records from PubChem BioAssay.
